Compounds with a hit are over-represented: about 4.1% of the library has one in this group of screens.
Mdm2-MdmX inh = inhibitors of human Mdm2/MdmX interaction; O15151+Q00987; SaOS-2 split-luciferase Mdm2/MdmX complementation, luminescence; inhibition, % at 8 µM; 3% of 330,000 active;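 active means inhibition of at least 50% at 8 µM in the primary screen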
UBC13 polyUb = blocks human UBC13 polyubiquitin chain formation; P61088; TR-FRET; AID 485273; 0.47% of 330,000 active; inhibition, % at 20 µM; in the data active means inhibition above about 45%, passing the limit was not always enough
XBP1 UPR activ = activators of adaptive arm of unfolded protein response (XBP1); CHO-XBP1 luciferase reporter, IRE1-XBP1 UPR activation, luminescence; percent of tunicamycin response, DMSO as zero; activation, % at 20 µM; 0.33% of 330,000 active; AID 463104;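 active means versus positive control, 20 µM dose yields 30% or more activation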;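 further: 100% = tunicamycin at 10 µg/mL and 0% = DMSO only wells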
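Material: CHO-XBP1 cells stably carrying IRE1-XBP1-driven luciferase reporter / Amount: 1000 cells per well / Compound: 20 µM, 1% DMSO / Times: 6 h treatment, 37 °C / Detection: luciferase luminescence / Measure: % activation of reporter signal versus tunicamycin and DMSO controls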
Apaf1 inhib = human Apaf-1 inhibition. 0.71% of 330,000 active. reconstituted apoptosome caspase-3 activity, DEVD-Rh110 fluorescence. O14727. inhibition, % at 20 µM; active means inhibition of at least 40% at 20 µM;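 further: plate controls were DMSO wells for no effect and DEVD-CHO caspase inhibitor wells for full effect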
Target sequence (O14727 whole entry, looked up): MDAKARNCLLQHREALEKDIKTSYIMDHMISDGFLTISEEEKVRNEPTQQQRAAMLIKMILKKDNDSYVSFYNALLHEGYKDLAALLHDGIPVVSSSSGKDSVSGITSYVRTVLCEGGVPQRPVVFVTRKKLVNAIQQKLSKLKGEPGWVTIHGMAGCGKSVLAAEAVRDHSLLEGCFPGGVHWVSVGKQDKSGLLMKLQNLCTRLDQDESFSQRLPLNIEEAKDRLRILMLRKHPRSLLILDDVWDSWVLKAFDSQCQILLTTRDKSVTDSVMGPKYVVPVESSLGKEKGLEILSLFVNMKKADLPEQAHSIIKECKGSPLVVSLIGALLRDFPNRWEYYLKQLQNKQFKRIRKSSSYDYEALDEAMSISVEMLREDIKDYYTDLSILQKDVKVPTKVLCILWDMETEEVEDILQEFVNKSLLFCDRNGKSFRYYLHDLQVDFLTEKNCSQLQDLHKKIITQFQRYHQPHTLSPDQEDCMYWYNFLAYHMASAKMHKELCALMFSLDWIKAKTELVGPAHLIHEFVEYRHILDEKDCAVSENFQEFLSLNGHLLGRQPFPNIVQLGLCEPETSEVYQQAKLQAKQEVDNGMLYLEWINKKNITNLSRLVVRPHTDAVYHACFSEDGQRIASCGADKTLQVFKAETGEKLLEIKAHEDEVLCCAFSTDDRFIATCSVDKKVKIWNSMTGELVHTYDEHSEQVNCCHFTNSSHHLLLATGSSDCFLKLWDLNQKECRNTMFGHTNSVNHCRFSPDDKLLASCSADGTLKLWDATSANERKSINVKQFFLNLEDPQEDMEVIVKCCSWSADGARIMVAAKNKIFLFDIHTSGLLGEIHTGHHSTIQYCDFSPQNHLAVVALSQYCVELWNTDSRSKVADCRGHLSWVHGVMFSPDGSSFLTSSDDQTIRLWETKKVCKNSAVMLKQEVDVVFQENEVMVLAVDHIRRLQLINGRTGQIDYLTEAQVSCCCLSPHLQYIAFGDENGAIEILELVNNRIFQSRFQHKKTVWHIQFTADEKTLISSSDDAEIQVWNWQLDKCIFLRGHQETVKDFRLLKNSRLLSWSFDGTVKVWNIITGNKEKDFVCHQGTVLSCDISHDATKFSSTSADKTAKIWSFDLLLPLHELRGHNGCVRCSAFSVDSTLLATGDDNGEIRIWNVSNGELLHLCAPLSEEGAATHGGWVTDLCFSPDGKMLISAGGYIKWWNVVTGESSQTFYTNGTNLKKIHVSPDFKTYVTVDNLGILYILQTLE
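Medium: Hepes buffer, pH 7.5 / System: biochemical Apaf-1 apoptosome reconstitution / Measured by: Rh110 fluorescence, excitation 480 nm, emission 540 nm / Times: compound with Apaf-1, dATP, procaspase-3 30 min, then 50 min reaction, room temperature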
UPR CHOP act = activators of apoptotic arm of unfolded protein response (CHOP); CHO-CHOP luciferase reporter, UPR activation, luminescence; percent of tunicamycin response over DMSO baseline; activation, % at 10 µM; 0.34% of 330,000 active;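 active means at 10 µM dose, activation of 40% or more, normalized to positive control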;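 further: 100% = tunicamycin at 10 µg/mL and 0% = DMSO alone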
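Evaluation: % reporter activation, DMSO baseline versus tunicamycin full activation; System: CHO-CHOP luciferase reporter cell line; Input: 500 cells/well; Incubation: 6 h compound treatment, 37 °C; Measured by: Steady-Glo luciferase luminescence; Dosing: one dose, 10 µM in 0.5% DMSO; Buffer or medium: F12 medium, 10% FBS; Benchmarks: positive tunicamycin 10 µg/mL, negative DMSO alone.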
Mdm2-MdmX conf = confirmation of human Mdm2/MdmX interaction inhibitors; shares compounds with Mdm2-MdmX inh; inhibition, % at 8 µM; 55% of 10,000 active; AID 489028; Mdm2-MdmX binding, luminescent assay; in the data active means inhibition above about 40%
Full FLuc ctr = counter-screen for Mdm2/MdmX inhibitors: full-length luciferase; shares compounds with Mdm2-MdmX inh; SaOS-2 full-length luciferase counterscreen, luminescence; inhibition, % at 8 µM; 77% of 6,200 active; AID 504607;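 active means mean inhibition at 8 µM reaching about 37%, which flags the compound as non-specific, limit read from the data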;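 further: p53-null SaOS-2 cells with luciferase driven by a doxycycline-inducible promoter; compound on cells about two nights before reading with doxycycline added after day one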
* = called active by the depositor.

Screening COC(=O)[C@@]1(C)[C@H]2C(=O)N(Cc3ccccc3)C(=O)[C@H]2[C@H]2CN=C(SCc3ccc(Cl)cc3)N21 returned Mdm2-MdmX inh 97*, XBP1 UPR activ 1, Apaf1 inhib 25, UPR CHOP act 5, Mdm2-MdmX conf 100* and Full FLuc ctr 56*.
Cc1cc(NC(=O)CSCC(=O)N(C)Cc2ccc(F)cc2)no1 was read as Mdm2-MdmX inh 1, UBC13 polyUb 19, XBP1 UPR activ -3, Apaf1 inhib 16 and UPR CHOP act 0.
COc1cc2ccccc2cc1C(=O)NNC(=O)c1ccccc1O was read as Mdm2-MdmX inh 56*, UBC13 polyUb -2, XBP1 UPR activ -2, Apaf1 inhib -12, UPR CHOP act -1, Mdm2-MdmX conf 48* and Full FLuc ctr 40*.
Screening CCCCOC(=O)c1ccc(NC(=O)c2c(N)n(C)c(=O)[nH]c2=O)cc1 returned Mdm2-MdmX inh -12, UBC13 polyUb -15, XBP1 UPR activ 3, Apaf1 inhib 0 and UPR CHOP act -2.
For CC1CCCCC1NC(=O)CN(C)S(=O)(=O)c1ccc2c(c1)CCC(=O)N2 (configuration not stated) the results were Mdm2-MdmX inh 14, UBC13 polyUb 1, XBP1 UPR activ -5, Apaf1 inhib -21 and UPR CHOP act 0.
Screening C=CCC[C@@H](Cc1ccc(F)cc1)C(=O)OC[C@@H](Cc1c[nH]c2ccccc12)NC(=O)[C@@H](CC=C)CC(=O)NCCO returned Mdm2-MdmX inh 35, UBC13 polyUb 35, XBP1 UPR activ -1, Apaf1 inhib 8 and UPR CHOP act 0.
CCCCn1c(N)c(N(CCOC)C(=O)c2ccc(-n3c(C)ccc3C)cc2)c(=O)[nH]c1=O was read as Mdm2-MdmX inh 19, UBC13 polyUb -4, XBP1 UPR activ 1, Apaf1 inhib -4 and UPR CHOP act 0.
COc1cccc(/C=C/C(=O)OCC(=O)NCCc2ccccc2)c1 was read as Mdm2-MdmX inh 3, UBC13 polyUb 8, XBP1 UPR activ -2, Apaf1 inhib 8 and UPR CHOP act -2.
`CCN(CC)CCNC(=O)c1ccc(NC(=O)c2cn(-c3ccccc3)nc2-c2cccs2)cc1` gave Mdm2-MdmX inh 98*, UBC13 polyUb 103*, XBP1 UPR activ 7, Apaf1 inhib 25, UPR CHOP act 5, Mdm2-MdmX conf 64* and Full FLuc ctr 53*.
Screening Cc1nc(/C=C/c2ccccc2)[nH]c(=O)c1-c1ccccc1 returned Mdm2-MdmX inh -10, UBC13 polyUb 6, XBP1 UPR activ -2, Apaf1 inhib -3 and UPR CHOP act 5.
C/C(=N\NC(=O)c1c(C)nc2ccccn12)c1ccc(O)cc1O was read as Mdm2-MdmX inh 74*, UBC13 polyUb 0, XBP1 UPR activ -2, Apaf1 inhib -2, UPR CHOP act -2, Mdm2-MdmX conf 78* and Full FLuc ctr 34.
For COc1ccc(/C=N/NC(=O)c2ccc3ccccc3c2)cc1OS(=O)(=O)c1ccc(NC(C)=O)cc1 the results were Mdm2-MdmX inh 68*, UBC13 polyUb -6, XBP1 UPR activ 3, Apaf1 inhib -10, UPR CHOP act -2, Mdm2-MdmX conf 55* and Full FLuc ctr 58*.
Screening Cc1cnn(-c2cc(N/N=C/c3ccc(F)cc3)ncn2)c1 returned Mdm2-MdmX inh 52*, UBC13 polyUb -9, XBP1 UPR activ 6, Apaf1 inhib 6, UPR CHOP act 3, Mdm2-MdmX conf 42* and Full FLuc ctr 101*.
For O=[N+]([O-])c1cc([N+](=O)[O-])c2nonc2c1Nc1ccccc1O the results were Mdm2-MdmX inh 17, UBC13 polyUb -79, XBP1 UPR activ -2, Apaf1 inhib 31 and UPR CHOP act -1.
For CCc1nnc(NC(=O)CSc2nc(-c3ccccc3)nc3ccccc23)s1 the results were Mdm2-MdmX inh 78*, UBC13 polyUb inconclusive, XBP1 UPR activ 9, Apaf1 inhib 11, UPR CHOP act 1, Mdm2-MdmX conf 50* and Full FLuc ctr 90*.
`CCN(CC)C(=O)c1[nH]cnc1C(=O)Nc1cccc(C)c1` gave Mdm2-MdmX inh 14, UBC13 polyUb 10, XBP1 UPR activ -2, Apaf1 inhib -5 and UPR CHOP act 3.
Screening CCCOCc1ccc(O)c2ncccc12 returned Mdm2-MdmX inh 75*, UBC13 polyUb -13, XBP1 UPR activ 12, Apaf1 inhib 0, UPR CHOP act 28, Mdm2-MdmX conf 56* and Full FLuc ctr 28.
For CC1CCC(NC(=O)C2CC(=O)N(c3ccc4c(c3)OCCO4)C2)CC1 (configuration not stated) the results were Mdm2-MdmX inh 17, UBC13 polyUb -8, XBP1 UPR activ -2, Apaf1 inhib 1 and UPR CHOP act -1.
For COc1ccc(-c2csc(NC(=S)NC(=O)c3ccco3)n2)cc1Br the results were Mdm2-MdmX inh 82*, UBC13 polyUb -12, XBP1 UPR activ 9, Apaf1 inhib 1, UPR CHOP act 1, Mdm2-MdmX conf 56* and Full FLuc ctr 23.
Screening CCCNC(=O)c1ccc2c(=O)c(O)c(-c3ccc(C)cc3)[nH]c2c1 returned Mdm2-MdmX inh 58*, UBC13 polyUb -1, XBP1 UPR activ 0, Apaf1 inhib -7, UPR CHOP act 1, Mdm2-MdmX conf 51* and Full FLuc ctr 48*.
Screening COc1ccccc1N1CCN(CCCOc2ccc(F)cc2)CC1 returned Mdm2-MdmX inh -4, UBC13 polyUb -2, XBP1 UPR activ -3, Apaf1 inhib -11 and UPR CHOP act -2.
`Cc1ccc(-c2cc(-c3ccccc3)c(C#N)c(Br)n2)cc1` gave Mdm2-MdmX inh 72*, UBC13 polyUb inconclusive, XBP1 UPR activ -3, Apaf1 inhib -1, UPR CHOP act 0 and Mdm2-MdmX conf -4.
Screening COc1ccc(Nc2c3c(nc4c(-c5ccccc5)c(C)nn24)CCC3)cc1 returned Mdm2-MdmX inh 52*, UBC13 polyUb 9, XBP1 UPR activ -1, Apaf1 inhib 12, UPR CHOP act 1 and Mdm2-MdmX conf 22.
For Fc1ccc(Oc2nc(-c3ccccn3)nc3ccccc23)cc1 the results were Mdm2-MdmX inh 57*, UBC13 polyUb 1, XBP1 UPR activ 13, Apaf1 inhib -6, UPR CHOP act 24 and Mdm2-MdmX conf 5.

High-throughput results from PubChem.
